Assay results from ChEMBL document CHEMBL3244414, “Structure-activity relationships among the O-acyl derivatives of leucomycin. Correlation of minimal inhibitory concentrations with binding to Escherichia coli ribosomes” (J Med Chem, 1977).
≈ marks a conversion by molar mass, not a printed value.

How the values were obtained:
[1] = biological target: Bacterial 70S ribosome (Bacteria) (UniProt P0A7V0+P60723+P0AG67+P0A7R5+P0A7R9+P0A7S3+P0A7S9+P0AG59+P0ADZ4+P0A7T3+P0AG63+P0A7T7+P0A7U3+P0A7U7+P68679+P0A7V3+P0A7V8+P0A7W1+P02358+P02359+P0A7W7+P0A7X3+P0A7J3+P0A7J7+P0AA10+P0ADY3+P02413+P0ADY7+P0AG44+P0C018+P0A7K6+P0A7L0+P0A7L3+P0AG48+P61175+P0ADZ0+P60624+P68919+P0A7L8+P0A7M2+P0A7M6+P60422+P0AG51+P0A7N1+P0A7M9+P0A7N4+P0A7N9+P0A7P5+P0A7Q1+Q2EEQ2+P0A7Q6+P60438+P62399+P0AG55+P0A7K2); assay: (§1) Displacement of [14C]erythromycin from Escherichia coli ribosomes after 30 mins by scintillation spectrometer analysis
Procedure, shortened: (§2)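 NH4Cl-washed E. coli ribosomes with [14C]erythromycin A and varied competitor concentrations in 0.01 M Tris-HCl pH 7.2, 0.1 M KCl, 0.004 M MgCl2, 0.01 M NH4Cl. Incubated 30 min at 24 °C, stopped by dilution in cold Tris/KCl/MgCl2 buffer, membrane-filtered, washed three times, dried, scintillation counted. Reports the concentration giving 50% inhibition of binding.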

[2] = biological target: Bacterial 70S ribosome; assay: as §1; procedure, shortened: as §2
[3] = test system: Klebsiella pneumoniae; assay: Antimicrobial activity against Klebsiella pneumoniae ATCC 10031 by agar dilution method; assay type: functional; details: Klebsiella pneumoniae, ATCC 10031; read-out: MIC
Procedure, shortened: (§3)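 Read-out is the minimal inhibitory concentration, found by agar dilution against the named strain.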

[4] = test system: Staphylococcus aureus; assay: Antimicrobial activity against Staphylococcus aureus ATCC 6538P by agar dilution method; assay type: functional; details: Staphylococcus aureus, ATCC 6538P; read-out: MIC; procedure, shortened: as §3
[5] = test system: Bacillus spizizenii; assay: Antimicrobial activity against Bacillus subtilis ATCC 6633 by agar dilution method; assay type: functional; details: Bacillus spizizenii, ATCC 6633; read-out: MIC; procedure, shortened: as §3

Row | SMILES | pK50 [1] | IC50 [2] [nM] | MIC [3] [µg/mL] | MIC [4] [µg/mL] | MIC [5] [µg/mL]
1 | CO[C@@H]1[C@@H](O[C@@H]2O[C@H](C)[C@@H](O[C@H]3C[C@@](C)(O)[C@@H](OC(C)=O)[C@H](C)O3)[C@H](N(C)C)[C@H]2O)[C@@H](CC=O)C[C@@H](C)[C@@H](OC(C)=O)/C=C/C=C/C[C@@H](C)OC(=O)C[C@H]1O | 5.7 | 2100 | 50 (≈ 63.6 µM) | 6.3 (≈ 8.02 µM) | 3.1 (≈ 3.94 µM)
2 | CO[C@@H]1[C@@H](O[C@@H]2O[C@H](C)[C@@H](O[C@H]3C[C@@](C)(O)[C@@H](OC(=O)CC(C)C)[C@H](C)O3)[C@H](N(C)C)[C@H]2O)[C@@H](CC=O)C[C@@H](C)[C@@H](OC(=O)CCl)/C=C/C=C/C[C@@H](C)OC(=O)C[C@H]1OC(C)=O | 5.8 | 1700 | 50 (≈ 55.3 µM) | 0.8 (≈ 0.884 µM) | 0.4 (≈ 0.442 µM)
3 | CCCC(=O)O[C@H]1[C@H](C)O[C@@H](O[C@H]2[C@H](N(C)C)[C@@H](O)[C@H](O[C@H]3[C@@H](CC=O)C[C@@H](C)[C@@H](OC(C)=O)/C=C/C=C/C[C@@H](C)OC(=O)C[C@@H](O)[C@@H]3OC)O[C@@H]2C)C[C@@]1(C)O | 6.1 | 900 | 25 (≈ 30.7 µM) | 1.6 (≈ 1.97 µM) | 0.4 (≈ 0.491 µM)
4 | CO[C@@H]1[C@@H](O[C@@H]2O[C@H](C)[C@@H](O[C@H]3C[C@@](C)(O)[C@@H](OC(=O)CC(C)C)[C@H](C)O3)[C@H](N(C)C)[C@H]2O)[C@@H](CC=O)C[C@@H](C)[C@@H](OC(=O)C(C)C)/C=C/C=C/C[C@@H](C)OC(=O)C[C@H]1OC(C)=O | 5.7 | 2000 | 100 (≈ 111 µM) | 3.1 (≈ 3.45 µM) | 0.8 (≈ 0.891 µM)
5 | CCC(=O)O[C@H]1/C=C/C=C/C[C@@H](C)OC(=O)C[C@@H](OC(C)=O)[C@H](OC)[C@@H](O[C@@H]2O[C@H](C)[C@@H](O[C@H]3C[C@@](C)(O)[C@@H](OC(=O)CC(C)C)[C@H](C)O3)[C@H](N(C)C)[C@H]2O)[C@@H](CC=O)C[C@H]1C | 5.7 | 1900 | 100 (≈ 113 µM) | 3.1 (≈ 3.51 µM) | 0.4 (≈ 0.452 µM)
6 | CCC(=O)O[C@H]1/C=C/C=C/C[C@@H](C)OC(=O)C[C@@H](O)[C@H](OC)[C@@H](O[C@@H]2O[C@H](C)[C@@H](O[C@H]3C[C@@](C)(O)[C@@H](O)[C@H](C)O3)[C@H](N(C)C)[C@H]2O)[C@@H](CC=O)C[C@H]1C | 5.4 | 4000 | 100 (≈ 132 µM) | 6.3 (≈ 8.31 µM) | 3.1 (≈ 4.09 µM)
7 | CCCC(=O)O[C@H]1[C@H](C)O[C@@H](O[C@H]2[C@H](N(C)C)[C@@H](OC(C)=O)[C@H](O[C@H]3[C@@H](CC=O)C[C@@H](C)[C@@H](O)/C=C/C=C/C[C@@H](C)OC(=O)C[C@@H](O)[C@@H]3OC)O[C@@H]2C)C[C@@]1(C)O | 4.8 | 14800 | 12.5 (≈ 15.4 µM) | 1.6 (≈ 1.97 µM) | 0.8 (≈ 0.983 µM)
8 | CO[C@@H]1[C@@H](O[C@@H]2O[C@H](C)[C@@H](O[C@H]3C[C@@](C)(O)[C@@H](OC(=O)CC(C)C)[C@H](C)O3)[C@H](N(C)C)[C@H]2O)[C@@H](CC=O)C[C@@H](C)[C@@H](OC(=O)CCC(=O)O)/C=C/C=C/C[C@@H](C)OC(=O)C[C@H]1OC(C)=O | 5.5 | 3400 | 100 (≈ 108 µM) | 3.1 (≈ 3.34 µM) | 3.1 (≈ 3.34 µM)
9 | CO[C@@H]1[C@@H](O[C@@H]2O[C@H](C)[C@@H](O[C@H]3C[C@@](C)(O)[C@@H](O)[C@H](C)O3)[C@H](N(C)C)[C@H]2O)[C@@H](CC=O)C[C@@H](C)[C@@H](OC(C)=O)/C=C/C=C/C[C@@H](C)OC(=O)C[C@H]1OC(C)=O | 5.2 | 6300 | 50 (≈ 63.6 µM) | 3.1 (≈ 3.94 µM) | 1.6 (≈ 2.04 µM)
